The series concerns Mus musculus. Description: Sedative activity in Swiss mouse assessed as reduction of locomotor activity at 10 umol/kg, ip after 40 mins. In kind it is organism-based. Conditions: in vivo; call rule not given here. Summed up: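 Mice received a single screening dose intraperitoneally. Motor activity was counted over the 40 min after injection and expressed as movements per minute. An untreated control group and a midazolam reference group (2 mg/kg) were run alongside. Data are given as means ± SEM, and significance was tested against control.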
For the compound `Cc1ccc(N2C(=O)c3cnc4c(c(C)nn4C)c3C2=O)cc1`, the Activity result is “Not Active”.

For the compound `Cc1nn(C)c2ncc3c(c12)C(=O)N(c1ccc(C(=O)O)cc1)C3=O`, the Activity result is recorded as “Not Active”.

In the case of `Cc1nn(-c2ccccc2)c2ncc3c(c12)C(=O)N(c1ccc([N+](=O)[O-])cc1)C3=O`, the result was Active.

In the case of `Cc1nn(-c2ccccc2)c2ncc3c(c12)C(=O)N(c1ccc(C(=O)O)cc1)C3=O`, the Activity entry is listed as “Not Active”.

In the case of `Cc1nn(C)c2ncc3c(c12)C(=O)N(c1ccccc1)C3=O`, the Activity result was “Not Active”.

Take `Cc1nn(-c2ccccc2)c2ncc3c(c12)C(=O)N(c1ccc(Cl)cc1)C3=O`: the Activity result is “Not Active”.

As for `Cc1ccc(N2C(=O)c3cnc4c(c(C)nn4-c4ccccc4)c3C2=O)cc1`, the Activity entry is “Not Active”.

As to `COc1ccc(N2C(=O)c3cnc4c(c(C)nn4-c4ccccc4)c3C2=O)cc1`, the outcome was Active.

Consider `Cc1nn(-c2ccccc2)c2ncc3c(c12)C(=O)N(c1ccccc1)C3=O`, for which the Activity result is “Not Active”.

Turning to `Cc1nn(C)c2ncc3c(c12)C(=O)N(c1ccc([N+](=O)[O-])cc1)C3=O`, the Activity entry is reported as “Not Active”.

`Cc1nn(C)c2ncc3c(c12)C(=O)N(c1ccc(Cl)cc1)C3=O`: the Activity result was “Not Active”.

`COc1ccc(N2C(=O)c3cnc4c(c(C)nn4C)c3C2=O)cc1`: the Activity entry is listed as “Not Active”.

The record behind these values is ChEMBL document CHEMBL1153193, “Microwave-assisted synthesis and structure-activity relationships of neuroactive pyrazolo[3,4-b]pyrrolo[3,4-d]pyridine derivatives” (Bioorg Med Chem Lett, 2010).
